# CaV13 FRET inh: Primary screen for inhibitors of IQ motif and Ca2+-dependent inactivation inhibitor domain binding in CACNA1D, Förster resonance energy transfer in living cells, … | HEK cells, CFP/YFP FRET ICDI-IQ, plate reader, 10 min; percent FRET-ratio fall versus neutral wells | inhibition, % at 12.3 µM | 0.098% of 340,000 active;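 active means mean replicate inhibition of at least 30% and at least 1% of replicates passing that level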;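 further: 0% = median of the neutral control wells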
# NPR1 activator: GC-A (human) enzyme activation | P16066 | HEK293 GC-A cells, cGMP TR-FRET, EC30 ANP; 0% at EC30 ANP, 100% saturating ANP | activation, % at 10 µM | 0.14% of 370,000 active | AID 1671463; in the data active means activation above about 40%
# Casp6 inh: inhibitors of human caspase-6; P55212; purified caspase-6, Z-VEID-R110 cleavage fluorescence; inhibition, % at 12.5 µM; 0.53% of 350,000 active; AID 686996;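 active means mean inhibition across replicates at least about 35%, with every replicate also reaching that limit, limit read from the data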;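 further: 0% = median of neutral control wells and 100% = no fluorescence left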
# NPR2 activator: GC-B (human) receptor activation; HEK293-GC-B cells, CNP EC30, cGMP TR-FRET; 0% at EC30 CNP, 100% saturating CNP; activation, % at 10 µM; 0.11% of 370,000 active;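 active means activation at 10 µM reaching about 35% in either raw or pattern-adjusted values, limit read from the data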
# Target sequence (P20594 whole entry, looked up): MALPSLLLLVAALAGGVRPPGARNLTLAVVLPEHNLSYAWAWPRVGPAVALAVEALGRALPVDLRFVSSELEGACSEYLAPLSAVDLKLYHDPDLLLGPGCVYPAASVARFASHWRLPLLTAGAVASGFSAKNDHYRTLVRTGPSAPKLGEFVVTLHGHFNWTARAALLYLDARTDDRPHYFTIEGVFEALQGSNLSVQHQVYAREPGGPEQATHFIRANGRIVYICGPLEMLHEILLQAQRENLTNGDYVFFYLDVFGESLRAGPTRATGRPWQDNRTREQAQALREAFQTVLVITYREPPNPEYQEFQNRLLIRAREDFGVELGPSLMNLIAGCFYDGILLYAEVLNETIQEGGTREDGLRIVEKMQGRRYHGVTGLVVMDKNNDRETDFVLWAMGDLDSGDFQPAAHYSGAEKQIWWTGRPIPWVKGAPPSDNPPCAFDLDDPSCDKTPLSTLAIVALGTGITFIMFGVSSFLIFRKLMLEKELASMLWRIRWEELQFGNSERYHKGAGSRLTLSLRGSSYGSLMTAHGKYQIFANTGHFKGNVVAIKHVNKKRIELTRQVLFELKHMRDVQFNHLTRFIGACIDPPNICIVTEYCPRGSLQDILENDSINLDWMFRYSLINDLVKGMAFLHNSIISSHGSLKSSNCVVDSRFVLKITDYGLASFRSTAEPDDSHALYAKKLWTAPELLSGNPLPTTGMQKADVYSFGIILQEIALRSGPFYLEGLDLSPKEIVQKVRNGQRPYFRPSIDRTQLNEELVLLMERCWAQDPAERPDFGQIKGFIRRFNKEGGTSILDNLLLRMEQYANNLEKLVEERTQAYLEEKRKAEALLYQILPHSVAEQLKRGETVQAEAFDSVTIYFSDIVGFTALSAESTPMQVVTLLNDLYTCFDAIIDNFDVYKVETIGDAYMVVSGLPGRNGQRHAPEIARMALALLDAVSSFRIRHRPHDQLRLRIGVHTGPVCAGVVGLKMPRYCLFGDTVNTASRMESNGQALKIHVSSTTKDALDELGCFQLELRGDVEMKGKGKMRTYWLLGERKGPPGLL
# FN deposit inh: fibronectin deposition inhibition; inhibition, % at 12.6 µM; AH1F fibroblasts, Alexa488-fibronectin deposition fluorescence, overnight; 0.086% of 350,000 active; AID 743247;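 active means mean inhibition across replicates of 30% or more, regardless of how many single replicates reach that level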;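 further: positive control wells lacked labelled fibronectin entirely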
#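 Assay system: AH1F fibroblast monolayer, labelled fibronectin deposition. Amount: 10000 cells per well. Also added: labelled fibronectin 24 nM. Compound: single-point pinned compound. Incubation: cell attachment 1 h, compound and FN exposure overnight. Detection: fluorescence after three HBSS washes, excitation 485 nm, emission 525 nm. Read-out: inhibition of fibronectin deposition signal.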
# NSD2 HMT inh: inhibitors of human histone methyltransferase NSD2; O96028; inhibition, % at 12.5 µM; 0.54% of 310,000 active; NSD2 peptide methylation, AlphaScreen, 120 min; in the data active means inhibition above about 50%
# An asterisk follows results filed as active; · = no result given; + = active, no number. Sampled rows, rich in hits. Any-hit rate of the full collection: about 0.99%.
SMILES,CaV13 FRET inh,NPR1 activator,Casp6 inh,NPR2 activator,FN deposit inh,NSD2 HMT inh
CC(C)c1ccc(C2NC(=S)NC3=C2C(=O)CC(C)(C)C3)cc1 (stereo unspecified),-15.0,42.6*,1.4,2.2,0.5,0.5
C[C@@H]1CN([C@H](C)CO)C(=O)c2cc(NC(=O)CCC(F)(F)F)ccc2O[C@@H]1CN(C)CC1CC1,·,·,1.2,·,·,·
CCc1ccc2c(c1)C(NC(C)=O)C(=O)N2CCN1CCOCC1 (stereo unspecified),-19.3,1.8,53.8*,1.7,-8.7,-1.7
COCCn1c(=NC(=O)CCS(=O)(=O)c2ccccc2)sc2cc(C(=O)OC)ccc21,-1.4,61.1*,-0.8,2.1,1.3,·
CC1=NN(c2ccccc2)C(=O)/C1=C/c1cccs1,-4.4,0.4,·,-5.4,3.7,14.0
O=C(CSc1nc2ccccc2c(=O)[nH]1)c1ccc(O)cc1O,5.4,-2.6,3.0,-2.2,8.0,0.3
COc1cc(C(=O)NC(CCSC)C(=O)OCc2cc([N+](=O)[O-])cc3c2OCOC3)cc(OC)c1OC (stereo unspecified),-2.1,-2.2,36.3*,-2.3,6.2,1.9
O=C(N/N=C/c1ccc(OCc2ccccc2)cc1)c1ccncc1,-3.1,-1.8,0.8,2.0,0.9,-2.6
CCC1CCc2sc(C(=O)O)cc2C1 (stereo unspecified),-1.1,1.5,·,-5.9,·,-0.2
COc1ccc(OC)c(/C=N/Nc2nc(C)cc(=O)[nH]2)c1,-4.8,0.2,0.8,7.1,-1.9,-4.9
CCc1nc2c(OCc3ccc(C(=O)OC)cc3)cccn2c1N(C)C(=O)c1ccc(OC)cc1,-6.4,-0.1,3.2,1.5,0.6,-4.2
C[C@@H]1CN([C@@H](C)CO)C(=O)c2cccc(NC(=O)Nc3cccc4ccccc34)c2O[C@H]1CN(C)CC1CC1,·,·,37.9*,·,-26.2,·
COCCCNCCCCOc1ccccc1-c1ccccc1,-5.7,-4.1,·,-9.2,5.2,1.5
O=C(Nc1nccs1)C1CC=CCC1 (stereo unspecified),-7.0,-2.8,2.1,-0.1,3.8,-1.6
COc1ccc(-[n+]2c(C)cc(/C=C3\Sc4ccccc4N3C)cc2C)cc1,34.4*,-42.5,-7.0,-29.4,-19.6,-6.2
CC(C)CNC(=O)C1(C)CCCCCN1C(=O)c1cccnc1 (stereo unspecified),-5.0,-3.2,55.6*,4.6,10.2,1.5
CCCCCC(O)C=CC1C(O)CC(O)C1CC=CCCCC(=O)O (stereo unspecified),-6.7,1.1,-1.3,-5.1,-11.3,-5.1
C[C@@H]1CCCCO[C@@H](CN(C)C(=O)Nc2ccccc2)[C@@H](C)CN([C@@H](C)CO)C(=O)c2cc(NS(=O)(=O)c3ccccc3)ccc2O1,·,·,2.7,·,-7.1,·
COc1ccc(N2C(=O)Cc3ccccc3C2=O)cc1,-3.5,10.0,42.8*,4.0,-10.4,3.0
CC(C)NC(=O)N(C)C[C@@H]1Oc2cc(C#Cc3ccc(F)cc3)ccc2S(=O)(=O)N([C@@H](C)CO)C[C@@H]1C,·,·,-0.5,·,·,·
CC(=O)N(Cc1ccc(F)cc1)C1=C(NCCc2ccccc2)C(=O)c2ccccc2C1=O,-2.1,-15.6,·,-10.7,41.9*,·
COc1ccc(S(=O)(=O)N(C)C)cc1NCC(=O)Nc1ccc(C)c(F)c1,·,·,·,·,·,2.8
COc1ccc(CCN2CC(O)=C(c3nc(C)cs3)C2=N)cc1OC,-6.2,-7.1,·,-9.0,·,0.7
COc1ccc2[nH]cc(CCNC(=O)C3CC(=O)N(c4ccc(Cl)cc4)C3)c2c1 (stereo unspecified),-7.5,1.0,3.4,-3.6,8.9,0.0
O=C(CSc1nc2ccccc2n1CCc1ccccc1)c1ccc(O)c(O)c1,5.0,-9.7,69.6*,-1.1,18.7,101.8*
SMILES,CaV13 FRET inh,NPR1 activator,Casp6 inh,NPR2 activator,FN deposit inh,NSD2 HMT inh
O=C1S/C(=C\C=C\c2ccco2)C(=O)N1c1ccc(O)cc1,-3.4,-4.0,43.1*,0.1,-1.9,4.5
C[C@@H]1CN([C@@H](C)CO)C(=O)c2cc(NS(=O)(=O)c3cccs3)ccc2O[C@@H](C)CCCCO[C@@H]1CN(C)Cc1ccccc1,·,·,0.4,·,-7.4,·
Cc1cc(/C=N/Nc2ccc([N+](=O)[O-])cn2)c(C)n1-c1ccc(C(=O)O)cc1,-3.6,0.3,42.8*,-6.0,5.4,1.1
COc1ccc2c3c([nH]c2c1)[C@@H](CO)N(C(=O)C1CCCC1)CC31CN(C(=O)c2ccncc2)C1,·,·,0.9,·,·,·
Cc1ccc([N+](=O)[O-])cc1NC(=O)CN(C(=O)c1ccccc1Cl)C1CCCCC1,-3.1,-4.2,-0.3,3.1,31.7*,1.9
O=C1c2ccccc2C(=O)c2c(O)c(O)cc(O)c21,-5.2,-6.8,40.9*,-0.5,3.0,·
COc1cc(CN2CCN(C(=O)c3ccc(-c4ccccc4)cc3)CC2)cc(OC)c1OC,-6.3,-5.1,-1.4,-6.7,·,2.3
CC(C)(C)C(=O)[C@@H]1[C@@H]2C(=O)N(C3CCCCC3)C(=O)[C@@H]2[C@H]2c3ccccc3C=CN12,-6.2,4.7,·,-1.3,-7.6,124.8*
CN(C)CCCNS(=O)(=O)c1ccc(N2CCC(c3ccc(Cl)cc3)=N2)cc1,-3.9,5.8,·,-13.3,40.7*,·
COC(=O)c1cccc(C(=O)N2CCCC(C(=O)c3cccc(OC(C)C)c3)C2)c1 (stereo unspecified),-4.4,2.1,39.4*,4.7,-7.2,28.2
CCc1nnc(NC(=O)CSc2nc3[nH]c(=O)cc(O)c3s2)s1,-4.8,0.2,14.6,1.6,3.9,4.5
O=C(c1ccc(F)cc1)C1CCN(C(=O)Nc2ccccc2Cl)CC1,63.9*,1.4,-0.3,1.4,-8.1,·
COc1ccc(S(=O)(=O)N2CCCCC2c2cc(C(=O)Nc3ccc4c(c3)OCO4)no2)cc1 (stereo unspecified),-3.8,6.9,0.7,3.5,35.2*,0.9
O=C(C1=C(O)C(=O)N(CC2CCCO2)C1c1ccccc1)c1ccco1 (stereo unspecified),-2.9,7.2,-0.2,3.4,7.2,2.1
CO[C@H](CN(C)S(=O)(=O)c1ccc(Cl)cc1)[C@H](C)CN(Cc1ccccc1Cl)[C@H](C)CO,·,·,-1.9,·,1.8,·
CCC(C)n1c(=N)c(C#N)cc2c(=O)n3cccc(C)c3nc21 (stereo unspecified),+,8.7,-2.9,-4.2,9.8,·
Cc1ccc(C(=O)NCC(=O)OCN2C(=O)c3ccccc3C2=O)cc1C,-2.1,-1.8,-0.8,-10.7,0.6,-3.2
CCOc1cc2c(cc1OC)C(c1cccc([N+](=O)[O-])c1)NCC2 (stereo unspecified),-4.6,5.6,42.3*,2.2,0.4,-24.2

# Screening data deposited in PubChem by several laboratories.
